For data set [1] the following is noted: cited from earlier work.
For data set [2] the following is noted: cited from earlier work. This is another data set of the same source.
Data set [3] is described as follows: In vivo pharmacokinetic study. Also on record: species or system Sprague–Dawley rats. Summed up:
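Male Sprague–Dawley rats (~300 g) were anaesthetised with Zoletil i.m. at […]. They received test compound in 10% ethanol or as albumin nanoparticles s.c. at 0.33 mg g−1. Blood (400 μL) was drawn from the subclavian vein at 0.08–6 h into heparin tubes. Plasma was spiked with carbamazepine internal standard, deproteinised with methanol, dried and reconstituted in methanol. Analysis was by RP-18 HPLC at 265 nm, and parameters were computed by first-order kinetic modelling.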

In data set [4] the test system is Peripheral Blood Mononuclear Cells (PBMCs). Put plainly: Ex vivo peripheral blood mononuclear cells. To be noted: rat PBMCs. Format: cell-based, male Sprague–Dawley rats. In short, it runs like this: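 PBMCs came from the peripheral blood of male Sprague–Dawley rats. They were isolated by Ficoll–Paque density-gradient centrifugation, collected from the interphase and washed three times in RPMI 1640. Cells were plated at 1×10^6/well in RPMI 1640 with 10% FBS (37 °C, 5% CO2) and incubated overnight with free test compound or albumin-nanoparticle formulation. Viability was then read by the CCK-8 A450 procedure used for HuT-78.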

The conditions of data set [5]: clinical; cited from earlier work.
[6] abbreviates: male, Sprague-Dawley, rat, plasma, sc, 0.333 mg.

“Also recorded” adds a separate entry of the source.

For orientation: log P means the decadic logarithm of the partition coefficient of the neutral form, usually between octanol and water. As a reminder, the pKa is the negative logarithm of the acid dissociation constant. The term AUC(0-t) denotes the area under the concentration-time curve up to a stated or last time point. As a reminder, the Cmax is the maximum level reached in the sampled fluid or tissue. By Tmax is commonly meant the time from dosing to the highest level. Broadly, the half-life is the time in which the quantity being followed falls by half. A high value points to slow decline. On to `O=C(/C=C/c1cccc(S(=O)(=O)Nc2ccccc2)c1)NO` [Belinostat], for which, in data set [1], the “log P” value is reported as 1.83 and the pKa is 7.87. The protein binding affinity in data set [2] was 92.9–95.8%. This molecule displayed a CL in data set [3] (SD rats, subcutaneous, 0.333 mg g^−1, n = 3) of 5.32 ± 1.53 mL/h. Moreover, in data set [3] (setting [6]), the AUC(0-t) is 62000 ± 28700 ng·h/mL, the highest level (Cmax) was 8650 ± 780 ng/mL, the Tmax stood at 0.43 ± 0.13 h and the half-life is 4.66 ± 1.66 h. For the same molecule, in data set [4] (concentration 10 μM), the “viability of PBMCs” value was “decreases”. The “viability (survival) of PBMC” value in data set [4] (high dose 100 μM) was “did not survive; also recorded: no survival”. Also, in data set [5], the “thrombocytopenia adverse events, Grade 3 to 4” value is ~ 7% and the “thrombocytopenia adverse events, all grades” value is ~ 16%.

Source of the values: paper PMC11520922 (International Journal of Nanomedicine, 2024).
